In ChEMBL document CHEMBL1156175, “Synthesis, molecular modeling and biological evaluation of PSB as targeted antibiotics” (Bioorg Med Chem, 2010):
Converted amounts (≈) assume the structure as drawn.

Tests used:
[1] = biological target: T1, 3-oxoacyl-[acyl-carrier-protein] synthase 3 (Escherichia coli, UniProt C3TDZ2); assay: Inhibition of Escherichia coli KAS3 after 1 min assessed as incorporation of 3H signal in the final product by liquid scintillation counter; details: in the assay text read “after 25 mins” for “after 1 min”
T1 sequence (C3TDZ2 whole entry): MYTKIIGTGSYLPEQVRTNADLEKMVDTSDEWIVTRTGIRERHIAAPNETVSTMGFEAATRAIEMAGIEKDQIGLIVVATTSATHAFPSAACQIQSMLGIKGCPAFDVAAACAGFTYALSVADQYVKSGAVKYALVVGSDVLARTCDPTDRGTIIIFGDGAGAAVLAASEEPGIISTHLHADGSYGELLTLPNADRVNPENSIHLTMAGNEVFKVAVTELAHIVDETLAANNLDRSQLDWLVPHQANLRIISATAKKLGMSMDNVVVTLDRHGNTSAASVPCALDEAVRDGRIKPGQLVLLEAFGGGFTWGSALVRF
In short: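 His-tagged ecKAS III expressed in E. coli BL21(DE3) (pET30) and purified on Ni–NTA. Reaction in 20 mM sodium phosphate pH 7.0, 0.5 mM DTT, 0.25 mM MgCl₂ with holo-ACP and 1 nM enzyme, preincubated 1 min. Started with acetyl-CoA, NADH and NADPH (0.5 mM each for the last two); run 25 min. Stopped with ice-cold TCA; protein pellet washed and dissolved in NaOH; ³H incorporation read by liquid scintillation. Inhibitors added from DMSO stock, final DMSO ≤2%.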

[2] = system: Bacillus subtilis; assay: Antibacterial activity against Bacillus subtilis ATCC 6633 after 24 hrs by colorimetric method using dye MTT; assay type: functional; details: ATCC 6633, 24 h
In short: (§1)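 Mueller–Hinton broth microdilution; compounds from DMSO stock (50 μg/mL) serially diluted in medium; inoculum approx. 10⁵ cfu/mL; 37 °C for 24 h. After visual MIC reading, PBS (0.01 mol/L, pH 7.4) containing 2 mg/mL MTT added, incubated 4–5 h at room temperature, then 12 h at room temperature; OD read at 550 nm. MIC is the average of triplicates.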

[3] = system: Escherichia coli; assay: Antibacterial activity against Escherichia coli ATCC 35218 after 24 hrs by colorimetric method using dye MTT; assay type: functional; details: ATCC 35218, 24 h; in short: as §1
[4] = system: Pseudomonas aeruginosa; assay: Antibacterial activity against Pseudomonas aeruginosa ATCC 13525 after 24 hrs by colorimetric method using dye MTT; assay type: functional; details: ATCC 13525, 24 h; in short: as §1
[5] = system: Staphylococcus aureus; assay: Antibacterial activity against Staphylococcus aureus ATCC 6538 after 24 hrs by colorimetric method using dye MTT; assay type: functional; details: ATCC 6538, 24 h; in short: as §1
[6] = biological target: T1, 3-oxoacyl-[acyl-carrier-protein] synthase 3; assay: Inhibition of Escherichia coli KAS3 after 25 mins assessed as incorporation of 3H signal in the final product by liquid scintillation counter

SMILES | IC50 [1] | MIC [2] | MIC [3] | MIC [4] | MIC [5] | IC50 [6]
CC(CNC(=O)c1ccccc1O)/N=C/c1cc(Cl)cc(Cl)c1O (stereo unspecified) | 0.844 µM | 1.56 µg/mL (≈ 4.25 µM) | 0.39 µg/mL (≈ 1.06 µM) | 0.2 µg/mL (≈ 0.545 µM) | 3.13 µg/mL (≈ 8.52 µM) | 
Cc1ccc(C(=O)NCC(C)/N=C/c2c(O)ccc3ccccc23)c(O)c1 (stereo unspecified) |  | 6.25 µg/mL (≈ 17.2 µM) | 12.5 µg/mL (≈ 34.5 µM) | > 50 µg/mL | > 50 µg/mL | 12.9 µM
Cc1ccc(C(=O)NCC(C)/N=C/c2cc(F)ccc2O)c(O)c1 (stereo unspecified) |  | 3.13 µg/mL (≈ 9.47 µM) | 6.25 µg/mL (≈ 18.9 µM) | > 50 µg/mL | 12.5 µg/mL (≈ 37.8 µM) | 17.1 µM
CC(CNC(=O)c1ccccc1O)/N=C/c1cc(F)ccc1O (stereo unspecified) | 38.3 µM |  |  |  |  | 
CC(CNC(=O)c1ccccc1O)/N=C/c1ccccc1O (stereo unspecified) | 27.3 µM |  |  |  |  | 
Cc1ccc(C(=O)NCC(C)/N=C/c2ccccc2O)c(O)c1 (stereo unspecified) | 25.2 µM |  |  |  |  | 
CC(CNC(=O)c1ccccc1O)/N=C/c1cc(Cl)ccc1O (stereo unspecified) |  | > 50 µg/mL | 12.5 µg/mL (≈ 37.6 µM) | 3.13 µg/mL (≈ 9.41 µM) | > 50 µg/mL | 16.4 µM
CC(CNC(=O)c1cc(Br)ccc1O)/N=C/c1c(O)ccc2ccccc12 (stereo unspecified) | 25.6 µM |  |  |  |  | 
NC[C@H]1O[C@H](O[C@H]2[C@H](O)[C@@H](O[C@H]3O[C@H](CO)[C@@H](O)[C@H](N)[C@H]3O)[C@H](N)C[C@@H]2N)[C@H](O)[C@@H](O)[C@@H]1O [KANAMYCIN] |  | 1.56 µg/mL (≈ 3.22 µM) | 3.13 µg/mL (≈ 6.46 µM) | 3.13 µg/mL (≈ 6.46 µM) | 1.56 µg/mL (≈ 3.22 µM) | 
Cc1ccc(C(=O)NCC(C)/N=C/c2cc(Cl)cc(Cl)c2O)c(O)c1 (stereo unspecified) | 4.59 µM | 1.56 µg/mL (≈ 4.09 µM) | 3.13 µg/mL (≈ 8.21 µM) | 25 µg/mL (≈ 65.6 µM) | 6.25 µg/mL (≈ 16.4 µM) | 
Cc1ccc(C(=O)NCC(C)/N=C/c2cc(Cl)ccc2O)c(O)c1 (stereo unspecified) | 24.9 µM |  |  |  |  | 
CC(CNC(=O)c1ccccc1O)/N=C/c1c(O)ccc2ccccc12 (stereo unspecified) | 56.7 µM |  |  |  |  | 

Results, then the compound that gave them:

IC50 [1] | MIC [2] | MIC [3] | MIC [4] | MIC [5] | IC50 [6] | SMILES
36.6 µM |  |  |  |  |  | CC(CNC(=O)c1cc(Br)ccc1O)/N=C/c1cc(Br)ccc1O (stereo unspecified)
> 79.5 µM |  |  |  |  |  | CC(CNC(=O)c1cc(Br)ccc1O)/N=C/c1cc(I)cc(I)c1O (stereo unspecified)
56 µM |  |  |  |  |  | CC(CNC(=O)c1cc(Br)ccc1O)/N=C/c1cc(F)ccc1O (stereo unspecified)
 |  |  |  |  | > 121 µM | CC(CNC(=O)c1cc(Br)ccc1O)/N=C/c1cc(Cl)ccc1O (stereo unspecified)
 |  |  |  |  | 18.5 µM | CC(CNC(=O)c1cc(Br)ccc1O)/N=C/c1cc(I)ccc1O (stereo unspecified)
> 93.5 µM |  |  |  |  |  | CC(CNC(=O)c1cc(Br)ccc1O)/N=C/c1cc(Br)cc(Br)c1O (stereo unspecified)
 | 1.56 µg/mL (≈ 3.56 µM) | 0.39 µg/mL (≈ 0.89 µM) | 3.13 µg/mL (≈ 7.14 µM) | 1.56 µg/mL (≈ 3.56 µM) | 1.03 µM | Cc1ccc(C(=O)NCC(C)/N=C/c2cc(I)ccc2O)c(O)c1 (stereo unspecified)
 |  |  |  |  | > 133 µM | CC(CNC(=O)c1cc(Br)ccc1O)/N=C/c1ccccc1O (stereo unspecified)
6.86 µM | 12.5 µg/mL (≈ 27.4 µM) | 25 µg/mL (≈ 54.8 µM) | 0.78 µg/mL (≈ 1.71 µM) | 6.25 µg/mL (≈ 13.7 µM) |  | CC(CNC(=O)c1ccccc1O)/N=C/c1cc(Br)cc(Br)c1O (stereo unspecified)
 | 0.78 µg/mL (≈ 1.84 µM) | 6.25 µg/mL (≈ 14.7 µM) | 3.13 µg/mL (≈ 7.38 µM) | 12.5 µg/mL (≈ 29.5 µM) | 1.84 µM | CC(CNC(=O)c1ccccc1O)/N=C/c1cc(I)ccc1O (stereo unspecified)
 |  |  |  |  | 16 µM | CC(CNC(=O)c1ccccc1O)/N=C/c1cc(Br)ccc1O (stereo unspecified)
 |  |  |  |  | 16.2 µM | Cc1ccc(C(=O)NCC(C)/N=C/c2cc(Br)ccc2O)c(O)c1 (stereo unspecified)
 | 3.13 µg/mL (≈ 6.66 µM) | 0.78 µg/mL (≈ 1.66 µM) | 12.5 µg/mL (≈ 26.6 µM) | > 50 µg/mL | 11.4 µM | Cc1ccc(C(=O)NCC(C)/N=C/c2cc(Br)cc(Br)c2O)c(O)c1 (stereo unspecified)
26.5 µM |  |  |  |  |  | Cc1ccc(C(=O)NCC(C)/N=C/c2cc(I)cc(I)c2O)c(O)c1 (stereo unspecified)
4.65 µM | 12.5 µg/mL (≈ 22.7 µM) | > 50 µg/mL | 6.25 µg/mL (≈ 11.4 µM) | 12.5 µg/mL (≈ 22.7 µM) |  | CC(CNC(=O)c1ccccc1O)/N=C/c1cc(I)cc(I)c1O (stereo unspecified)
 |  |  |  |  | 19.6 µM | CC(CNC(=O)c1cc(Br)ccc1O)/N=C/c1cc(Cl)cc(Cl)c1O (stereo unspecified)
